SMILES strings stand for the structures. The source made the active and inactive calls. No cut-off for these calls is given here. A value given as a limit tells only on which side of the number the result lay.

Here are results for one compound from ChEMBL document CHEMBL4354867, “Validation and Characterization of Five Distinct Novel Inhibitors of Human Cytomegalovirus” (J Med Chem, 2020).

Data set [1] deals with Human betaherpesvirus 5. Briefly: Inhibition of viral protein expression in HCMV Towne infected in human HFF cells assessed as reduction in pp65 expression at 3 uM treated with compound for 24 hrs followed by viral infection at MOI of 0.01 PFU/cell measured at 72 hrs post infection by Western blot analysis. Type of data set: functional, organism-based. The following applies: strain Towne. The method in brief: (§1)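 HFFs pretreated with compound, then infected with HCMV Towne at MOI 1, 0.1 or 0.01. Viral proteins in cell lysates detected at 72 hpi by SDS-PAGE (8–10%), PVDF transfer and chemiluminescent immunoblot. Images from a representative experiment.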
Background: In western blotting, separated proteins are transferred to a membrane and probed.

The subject of the next data set is HFF. Briefly: Cytotoxicity against human HFF cells assessed as reduction in cell viability incubated for 72 hrs or 10 days by MTT assay. The class given is cell-based. The procedure, abridged:
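MTT assay on uninfected cells exposed to compound for 72 h or 8–10 days, matching the antiviral assay durations. MTT (5 mg/mL stock in PBS) added, then 2–3 h at 37 °C. Formazan absorbance read at 560 nm.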
On the technique in general: Tetrazolium dyes change colour on reduction, which living cells bring about.

Data set [2] relates to Human betaherpesvirus 5. The experiment in a line: Inhibition of viral protein expression in HCMV Towne infected in human HFF cells assessed as reduction in pp65 expression at 3 uM treated with compound following viral infection at MOI of 1 PFU/cell measured at 72 hrs post infection by Western blot analysis. Type of data set: functional, organism-based. The following applies: strain Towne. The procedure, abridged:
(§2)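 HFFs infected with HCMV Towne (MOI 1), then treated with compound. Lysates taken at 72 hpi, equal protein loaded on 8–10% Tris-glycine SDS-PAGE and transferred to PVDF. Primary antibodies overnight at 4 °C, HRP secondary, chemiluminescent detection; β-actin as loading control.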

In data set [3] the test system is Human betaherpesvirus 5. Briefly: Inhibition of viral protein expression in HCMV Towne infected in human HFF cells assessed as reduction in IE1 expression at 3 uM treated with compound for 24 hrs followed by viral infection at MOI of 1 PFU/cell measured at 72 hrs post infection by Western blot analysis. Type of data set: functional, organism-based. As to conditions: strain Towne. The method in brief:
as §1

In data set [4] the test system is Human betaherpesvirus 5. Briefly: Antiviral activity against HCMV Towne infected in human HFF cells assessed as reduction in plaque formation treated with compound following viral infection at MOI of 1 PFU/cell and measured at 10 days post-infection in presence of letermovir by crystal violet staining based assay. As to conditions: Human betaherpesvirus 5, strain Towne, 240 h. The class given is functional, organism-based.

A short description of data set [5]: Antiviral activity against Mouse Cytomegalovirus Smith (ATCC VR-1399) infected in mouse MEF cells assessed as reduction in plaque formation measured after 3 days by crystal violet staining based assay. As to conditions: mef. Type of data set: functional, cell-based, Murine cytomegalovirus (strain Smith). The method in brief: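 Plaque reduction with MCMV Smith in mouse embryonic fibroblasts, with compound in a carboxymethylcellulose overlay. Assay ended at 3 days and plaques counted after crystal violet staining.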

For the next data set, the system named is Human gammaherpesvirus 4. Briefly: Antiviral activity against EBV infected in human AKATA cells assessed as reduction in IgG-induced lytic virus replication measured at 48 hrs post-lytic induction by qRT-PCR analysis. The class given is functional, organism-based. The following applies: human gammaherpesvirus 4, 48 h; read-out: EC50. For orientation: In qPCR the cycle at which signal appears reflects the starting amount.

Data set [6] concerns Human betaherpesvirus 5. Briefly: Antiviral activity against HCMV Towne infected in human HFF cells assessed as reduction in plaque formation treated with compound following viral infection and incubated for 8 to 10 days by crystal violet staining based assay. The class given is functional, organism-based. The following applies: Human betaherpesvirus 5, strain Towne.
Data set [7] deals with Human betaherpesvirus 5. Briefly: Inhibition of viral protein expression in HCMV Towne infected in human HFF cells assessed as reduction in IE2 expression at 3 uM treated with compound for 24 hrs followed by viral infection at MOI of 1 PFU/cell measured at 72 hrs post infection by Western blot analysis. The class given is functional, organism-based. As to conditions: strain Towne. The method in brief:
as §1

For data set [8], the system named is Human betaherpesvirus 5. The experiment in a line: Antiviral activity against HCMV TB40 infected in human HFF cells assessed as reduction in plaque formation treated with compound following viral infection and incubated for 8 to 10 days by crystal violet staining based assay. The class given is functional, organism-based. The following applies: Human betaherpesvirus 5, TB40, HFF.

Data set [9] deals with Human betaherpesvirus 5. The experiment in a line: Antiviral activity against HCMV Towne infected in human HFF cells assessed as reduction in viral entry into host cell by measuring nuclear localization of pp65 at 3 uM treated with compound for 24 hrs followed by viral infection at MOI of 0.1 PFU/cell measured at 2 hrs post infection by immunofluorescence microscopy. The class given is functional, organism-based. The following applies: strain Towne. The procedure, abridged: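 HFFs on chamber slides pretreated 24 h with compound diluted in serum-free medium, then infected with HCMV Towne for 2 h. Heparin 30 μM as positive entry-block control. Cells methanol-fixed, then stained with anti-pp65 (1:50) and rhodamine anti-mouse IgG, with DAPI. Nuclear pp65 viewed by fluorescence microscopy at 40x; repeated three times.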

The subject of data set [10] is Human betaherpesvirus 5. The experiment in a line: Antiviral activity against pp28-luciferase expressing HCMV Towne infected in human HFF cells assessed as reduction in viral entry by measuring viral replication at 1 to 10 uM treated with compound for 24 hrs followed by viral infection at MOI of 0.01 to 1 PFU/cell measured at 72 hrs post infection by luciferase reporter gene assay. Type of data set: functional, organism-based. As to conditions: strain Towne. The method in brief: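 HFFs pretreated 24 h with compound, then infected with pp28-luciferase recombinant Towne HCMV (luciferase under the UL99 late promoter) at MOI 1, 0.1 or 0.01. Luciferase measured in cell lysates after 3 days. Triplicate values, mean ± SD.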

For data set [11], the system named is Human betaherpesvirus 5. The experiment in a line: Inhibition of viral protein expression in HCMV Towne infected in human HFF cells assessed as reduction in UL44 expression at 3 uM treated with compound for 24 hrs followed by viral infection at MOI of 0.01 PFU/cell measured at 72 hrs post infection by Western blot analysis. The class given is functional, organism-based. As to conditions: strain Towne. The method in brief:
as §1

Data set [12] has as its system Human betaherpesvirus 5. Briefly: Inhibition of viral protein expression in HCMV Towne infected in human HFF cells assessed as reduction in IE1 expression at 3 uM treated with compound for 24 hrs followed by viral infection at MOI of 0.01 PFU/cell measured at 72 hrs post infection by Western blot analysis. Type of data set: functional, organism-based. As to conditions: strain Towne. The procedure, abridged:
as §1

For data set [13], the system named is Human betaherpesvirus 5. Briefly: Antiviral activity againstpp28-luciferase expressing HCMV Towne infected in human HFF cells assessed as reduction in viral replication treated with compound following viral infection at MOI of 1 PFU/cells measured after 3 days in presence of GCV by luciferase reporter gene assay. As to conditions: Human betaherpesvirus 5, strain Towne, 72 h. Type of data set: functional, organism-based. The procedure, abridged: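 HFFs in 96-well plates were infected with pp28-luciferase Towne HCMV, in which luciferase is driven by the UL99 late promoter, at MOI 1. A dose-response of each drug alone gave its EC₅₀. Combinations started at twice each EC₅₀ in DMEM with 4% FBS, followed by two-fold serial dilutions, and were added after infection. Luciferase was read in cell lysates at 72 hpi. The Bliss ratio is observed over expected inhibition.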

Data set [14] deals with Human betaherpesvirus 5. Briefly: Inhibition of viral protein expression in HCMV Towne infected in human HFF cells assessed as reduction in IE2 expression at 3 uM treated with compound following viral infection at MOI of 1 PFU/cell measured at 72 hrs post infection by Western blot analysis. The class given is functional, organism-based. The following applies: strain Towne. The method in brief:
as §2

The test system of data set [15] is Human betaherpesvirus 5. Briefly: Inhibition of viral protein expression in HCMV Towne infected in human HFF cells assessed as reduction in UL44 expression at 3 uM treated with compound for 24 hrs followed by viral infection at MOI of 1 PFU/cell measured at 72 hrs post infection by Western blot analysis. The class given is functional, organism-based. As to conditions: strain Towne. The procedure, abridged: as §1

In data set [16] the test system is Human betaherpesvirus 5. The experiment in a line: Inhibition of viral protein expression in HCMV Towne infected in human HFF cells assessed as reduction in UL44 expression at 3 uM treated with compound following viral infection at MOI of 1 PFU/cell measured at 72 hrs post infection by Western blot analysis. The class given is functional, organism-based. The following applies: strain Towne. The method in brief:
as §2

`COc1ccc(Cl)cc1C(=O)Nc1ccc(NC(=O)c2ccco2)cc1`: the inhibition entry with Human betaherpesvirus 5 [1], in the data set with Human betaherpesvirus 5 [11] and in the data set with Human betaherpesvirus 5 [12] was “Active” in each case. Also, the CC50 with HFF is greater than 500000 nM. The inhibition entry in the data set with Human betaherpesvirus 5 [2], in the data set with Human betaherpesvirus 5 [3], in the data set with Human betaherpesvirus 5 [7], with Human betaherpesvirus 5 [14], in the data set on Human betaherpesvirus 5 [15] and with Human betaherpesvirus 5 [16] was “inactive” in each case. Also, the EC50 in the data set with Human betaherpesvirus 5 [4] was 320 nM; in [5], “Not Active”; with Human gammaherpesvirus 4, greater than 10000 nM; in the data set on Human betaherpesvirus 5 [6], 550 nM; in the data set with Human betaherpesvirus 5 [8] it was 120 nM; in the data set with Human betaherpesvirus 5 [13], 720 nM. For the same compound, the outcome in the data set with Human betaherpesvirus 5 [9] and in the data set with Human betaherpesvirus 5 [10] was Active.

For orientation: CC50 means the concentration that lowers cell viability or growth by half. One may read the EC50 as the concentration giving half of the maximal effect.
